Laboratory results as given in ChEMBL document CHEMBL1148978, “Lignan derivatives and a norditerpene from the seeds of Vitex negundo” (J Nat Prod, 2004).
Activity calls are given as the source filed them. No cut-off for these calls is given here.

Experiments:
[1] = Antioxidant activity assessed as inhibition of lipid peroxidation at 0.5 mM after 5 days by ferric-thiocyanate method; format: functional
Procedure, shortened: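 Linoleic acid peroxidation: 2.51% linoleic acid in EtOH mixed with 0.05 M phosphate buffer pH 7.0, EtOH and water. Sample added from 10 mM EtOH stock, 0.5 mM final. Capped vial kept in dark at 40 °C for 5 days. Aliquot diluted in 75% EtOH, ammonium thiocyanate and ferrous chloride in HCl added, A500 read after 3 min. Blank lacks compound.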

[2] = tested on: Radical scavenging activity; test: Antioxidant activity assessed as DPPH radical scavenging activity at 0.02 mM; format: functional
Procedure, shortened: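 Sample in EtOH (0.02 mM final) added to 0.1 M acetate buffer pH 5.5 plus 0.5 mM DPPH in EtOH. Mixture stood 30 min at room temperature. Modified from a published DPPH method.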

Row | SMILES | Activity [1] | Activity [2]
1 | COc1cc(-c2c3c(cc4cc(OC)c(O)cc24)C(=O)NC3)ccc1O | Active | Active
2 | COc1cc([C@H]2c3cc(O)c(OC)cc3C=C(C=O)[C@@H]2CO)ccc1O | Active | Active
3 | COc1cc(-c2c(O)c(C=O)cc3cc(OC)c(O)cc23)ccc1O | Active | Active
4 | COc1cc([C@H]2c3c(ccc(O)c3OC)C=C(C=O)[C@@H]2CO)ccc1O | Active | Active
5 | COc1cc(-c2cc(C=O)cc3cc(OC)c(O)cc23)ccc1O | Active | Active
6 | COc1cc(-c2c3c(cc4cc(OC)c(O)cc24)C(=O)OC3)ccc1O | Active | Active
